Shown are actives, neighbours in structure and some others; about 3.8% of the full set was active somewhere.
KCNQ1 act = potentiates or activates the human KCNQ1 potassium channel; B-score at 10 µM; AID 2648; P51787; 310,000 tested, 0.35% active; CHO-K1 KCNQ1, thallium flux FluxOR fluorescence; active compounds read high;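 active means fluorescence ratio B-score, a plate-corrected score, at least three library SD, with initial intensity B-score within 5 SD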
Target sequence (P51787 whole entry, looked up): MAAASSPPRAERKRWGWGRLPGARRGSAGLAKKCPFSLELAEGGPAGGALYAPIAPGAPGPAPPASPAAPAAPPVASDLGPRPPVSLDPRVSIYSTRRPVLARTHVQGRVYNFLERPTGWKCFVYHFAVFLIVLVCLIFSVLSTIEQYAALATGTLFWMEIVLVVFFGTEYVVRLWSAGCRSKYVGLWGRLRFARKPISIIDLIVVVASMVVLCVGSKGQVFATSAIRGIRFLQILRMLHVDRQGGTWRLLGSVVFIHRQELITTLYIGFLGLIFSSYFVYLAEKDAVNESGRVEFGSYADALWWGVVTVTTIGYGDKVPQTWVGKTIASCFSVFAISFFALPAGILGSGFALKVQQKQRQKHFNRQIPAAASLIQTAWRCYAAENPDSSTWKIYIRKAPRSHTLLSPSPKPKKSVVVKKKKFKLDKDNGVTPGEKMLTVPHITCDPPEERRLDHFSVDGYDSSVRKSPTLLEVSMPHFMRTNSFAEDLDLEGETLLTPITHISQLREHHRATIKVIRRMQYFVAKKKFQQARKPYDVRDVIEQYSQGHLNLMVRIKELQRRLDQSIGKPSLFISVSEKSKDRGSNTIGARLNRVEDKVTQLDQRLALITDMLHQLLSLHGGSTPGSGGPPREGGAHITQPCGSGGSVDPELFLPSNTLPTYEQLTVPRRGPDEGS
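Doses: Single concentration per compound, DMSO matched to controls | Test system: KCNQ1-transfected CHO-K1 cells | Timing: 90 min dye loading and 20 min compound exposure, both at room temperature | Measured by: Kinetic FluxOR thallium fluorescence, 10-s 1-Hz baseline, 110-s post-stimulus read | Medium: Assay buffer with matched DMSO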
Kir21 block = Kir2.1 (mouse) channel inhibition; P35561; HEK293-Kir2.1, FluxOR thallium flux fluorescence; active compounds read low; B-score at 10 µM; 310,000 tested, 0.85% active; AID 1672;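 active means fluorescence ratio B-score at or below minus 3 SD of library scores, with starting-brightness B-score within 2 SD, cut at about -4.2 in these data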;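 further: channel flux triggered by added potassium and thallium sulfate stimulus; B-score of peak minus minimum fluorescence over baseline after thallium stimulus; more negative B-score means stronger Kir2.1 block with less thallium influx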
hERG protect = shields human hERG channel from block by proarrhythmic agents; Q12809; CHO-hERG, FluxOR thallium flux, dofetilide IC70 present; activation (rescue from dofetilide block), less the hit threshold, % at 10 µM; 310,000 tested, 0.51% active; AID 1511;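 active means activation above the mean of controls blocked by dofetilide plus 5 SD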;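 further: thallium influx through hERG after potassium depolarization seen as dye fluorescence rise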
KCNK9 inh = blocks the human KCNK9 two-pore domain potassium channel. B-score at 10 µM. 310,000 tested, 1.2% active. HEK293 KCNK9, FluxOR thallium flux fluorescence; active compounds read low. Q9NPC2;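 active means ratio B-score over 3 SD below the library mean, with starting fluorescence within 5 SD of its mean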;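 further: negative B-score means less thallium flux so channel inhibition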
KCNQ1 inh = inhibitors of human KCNQ1 potassium channel; P51787; CHO-K1 KCNQ1, FluxOR thallium flux fluorescence; active compounds read high; B-score at 10 µM; 310,000 tested, 1.3% active; AID 2642;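 active means compounds whose thallium flux B-score, printed positive for inhibition, exceeds three library SD while starting fluorescence stays within three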;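 further: channel opened by potassium depolarization with thallium stimulus after 20 min compound exposure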
KCNK3 inh = human KCNK3 channel inhibition, primary screen | B-score at 10 µM | O14649 | 340,000 tested, 0.84% active | AID 602410 | CHO-KCNK3 thallium flux, FluxOR fluorescence; active compounds read low;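 active means B-score under library mean minus 4 SD, starting fluorescence ratio at most library mean plus 5 SD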;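 further: more negative B-score means stronger inhibition of thallium flux through KCNK3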
Of the large screens only hits and unclear results are named; the others gave an inactive call.

Cc1ccc(C(=O)CC(=O)COc2ccc(Cl)cc2)cc1	KCNQ1 act 17
COc1nccc(C(F)(F)F)c1C(=O)Nc1ccc(Cl)cc1	none
O=C(NC(=S)Nc1ccccc1)c1cncc(C#Cc2ccccc2)c1	hERG protect 5.8
CC(NCC(O)COCc1ccc(Cl)cc1)c1ccccc1 (centres undefined)	Kir21 block -8.5
CCCC[C@H](CN(N=O)[C@@H](Cc1ccccc1)CN(C)N=O)N(CCc1ccccc1)N=O	KCNQ1 inh 6
O=c1c2ccccc2nc(SCc2ccc([N+](=O)[O-])cc2)n1-c1ccccc1	KCNK9 inh -7.7
Cc1ccc(NC(=O)c2cccc3cccnc23)cc1	KCNK9 inh -7.56
O=C(Cc1ccc(Cl)cc1)NNC(=S)NC(=O)c1cccs1	none
O=C(NCCc1ccc(Cl)cc1)C1COc2ccccc2O1 (centres undefined)	Kir21 block -4.7
CC(C)CC(=O)Nc1ccc(C(=O)COC(=O)C2CCC2)cc1	none
COc1ccccc1C(=O)O/N=C(\N)c1ccccc1Cl	none
COc1ccc(Cl)cc1NC(=O)C(C)N(C)Cc1ccc(C(F)(F)F)cc1 (centres undefined)	KCNK9 inh -7.4
CCc1cccc(NS(=O)(=O)c2ccc3c(c2)NC(=O)CO3)c1	none
CCCCCCC1(C)NC(=S)N(c2ccccc2)N1 (centres undefined)	none
CCC(=O)Nc1cc(-c2nn3c(C)nnc3s2)ccc1C	KCNQ1 act 8
COc1ccccc1CN(C)CC(=O)Nc1cccc2ccccc12	none
CCOc1cc(CNCc2ccncc2)cc(Br)c1OCc1ccccc1F	Kir21 block -8
COc1cc(S(=O)(=O)Nc2ccccc2)ccc1N=Cc1c(C)[nH]n(-c2ccc(C)cc2)c1=O	KCNK9 inh -9.6 (no result: KCNK3 inh)
COc1ccc(Cl)cc1NC(=O)COC(=O)CCc1cc(OC)c(OC)c(OC)c1	Kir21 block -4.94
Cc1ccc(NC(=O)CCCc2ccccc2)nc1	KCNQ1 inh 6
CCOC(=O)c1cnc2ccc(C(=O)OC)cc2c1Nc1ccc2c(c1)OCCO2	none
Cc1ccc(-c2cn(-c3ccccc3)c(SCC(N)=O)n2)cc1C	none
CC(=O)Nc1cccc(NC(=O)Nc2ccc(C)c(Cl)c2)c1	none
O=[N+]([O-])c1ccc(S(=O)(=O)c2ccccc2)nc1	Kir21 block -8.05
CC(NC(=O)COC(=O)/C(=C/c1cccs1)c1cccs1)c1ccccc1 (centres undefined)	KCNK9 inh -6.8
COc1cc(C2Nc3ccccc3C(=O)N2c2ccccc2OC)ccc1O (centres undefined)	none
CCCn1nc(C(=O)N2CCc3ccccc32)c2ccccc2c1=O	none (no result: KCNQ1 act, Kir21 block, hERG protect, KCNK9 inh, KCNQ1 inh)
CCN(Cc1ccccc1)C(=O)CN1C(=O)COc2ccc(S(=O)(=O)N3CCCCCC3)cc21	none
Brc1nnc2n1-c1ccccc1Sc1ccccc1-2	Kir21 block -6.02
CCOc1cc(CNCc2cccs2)cc(Br)c1OCC	Kir21 block -5.6
COc1cc(NC(=O)Cn2cnc(S(=O)(=O)N3CCC(C)CC3)c2)cc(OC)c1OC	KCNK3 inh -9.02
CN(C(=O)COC(=O)c1cc2c(s1)CCCCC2)C1CCS(=O)(=O)C1 (centres undefined)	none
CC(NC(=O)COC(=O)[C@@H]1CCCN1S(=O)(=O)c1ccccc1F)C12CC3CC(CC(C3)C1)C2 (some centres undefined)	KCNK9 inh -6.8
Cc1ccccc1C1C(C#N)=C2N=C(N)c3c(sc4c3CCCCC4)N2C2=C1C(=O)CCC2 (centres undefined)	KCNK9 inh -6.8
CC(=O)c1c(OC(=O)c2ccc(C)cc2)c2ccccc2n1C	KCNK9 inh -7.24
O=C(COc1ccccc1)N1CCN(S(=O)(=O)c2cccs2)CC1	KCNQ1 act 9
CCCCCCC[C@@H](C/C=C/CCC(=O)N(C)C/C(=C/Cl)C/C(=C\C(=O)N1CC(OC)=CC1=O)OC)OC	KCNK3 inh -8.8 (no result: KCNQ1 act, Kir21 block, hERG protect, KCNK9 inh, KCNQ1 inh)
O=[N+]([O-])c1ccc(Nc2ccc3ccccc3c2)nc1	hERG protect 5.5
O=C(CN1CCN(c2ncc(C(F)(F)F)cc2Cl)CC1)N1CCN(c2ncc(C(F)(F)F)cc2Cl)CC1	none
COc1ccccc1C(=O)OCc1nc(N)nc(Nc2ccccc2C)n1	Kir21 block -5.2
Cc1cccc(CSCCNC(=O)COc2ccc(Cl)cc2)c1	none
O=[n+]1c2c(n([O-])c3cc(F)c(N4CCCC4)cc31)CCCC2	KCNQ1 inh 9
COc1cccc(CC2(CO)CCCN(Cc3c(C)cc(C)cc3-n3cccn3)C2)c1 (centres undefined)	Kir21 block -5.37
Cc1cc(NCCCn2ccnc2)n2nc(C)c(-c3ccccc3)c2n1	KCNQ1 inh 6
CCN(CCNCC(O)COCc1ccc(Cl)cc1)c1cccc(C)c1 (centres undefined)	Kir21 block -7.5
COc1cc(OC)cc(C(=O)OCC(=O)NCc2ccc3c(c2)OCO3)c1	none
CN(C)Cc1c(O)ccc2c1O/C(=C\C=C\c1ccccc1)C2=O	KCNQ1 inh 9
CCC(C)NCCOCCSc1ccc(Cl)cc1 (centres undefined)	none
O=C(N/N=C/c1ccccc1)c1ccc(CN2C(=O)c3cccc4cccc2c34)cc1	none
COC(=O)c1ccc(Oc2ccc(S(=O)(=O)N3CCCCC3)cc2N)cc1	none
CCc1nc(SCC(=O)Nc2ccc(OC)cc2[N+](=O)[O-])n[nH]1	none
C[C@H]1CC[C@H]2C(=O)N3[C@H](c4ccccc4Br)[C@@H](C)CC[C@H]3C(=O)N2[C@@H]1c1ccccc1Br	KCNK9 inh -9.59 (no result: KCNK3 inh)
CN(C)S(=O)(=O)c1ccc(NC(=O)CN2CCCc3ccccc32)cc1	none
Cc1ccc(NS(=O)(=O)c2ccc3c(c2)C(=O)c2ccccc2C3=O)c(C)c1	none (no result: KCNQ1 act, Kir21 block, hERG protect, KCNK9 inh, KCNQ1 inh)
C=CSc1sc(Cl)c(N2CCOCC2)c1[N+](=O)[O-]	none
Brc1ccc(-c2noc(CCc3ccccc3)n2)o1	none
Cc1cccc(C(=O)N[C@H](C(=O)Nc2nc3ccc(S(C)(=O)=O)cc3s2)C(C)C)c1	none
CCCN(CCC)CC(O)Cn1cc(/C=C/C(=O)c2ccccc2)c2ccccc21 (centres undefined)	none

Screens deposited in PubChem BioAssay by Johns Hopkins Ion Channel Center.
